Results taken from ChEMBL document CHEMBL1759908, “Design, synthesis and potential 6 Hz psychomotor seizure test activity of some novel 2-(substituted)-3-{[substituted]amino}quinazolin-4(3H)-one” (Eur J Med Chem, 2011).
Active and inactive are the calls of the source.

How the values were obtained:
[1] = test system: Mus musculus; assay: Anticonvulsant activity in CF1 mouse assessed as protection against 32 mA-current- for 3 secs induced seizure at 100 mg/kg, ip after 2 hrs by 6Hz psychomotor seizure test; assay type: functional
How it was run: (§1)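 Male CF-1 mice (18-25 g) received 100 mg/kg i.p. as a suspension in 0.5% methylcellulose. At 0.25, 0.5, 1.0, 2.0 and 4.0 h, four mice per time point were stimulated through corneal electrodes (32 mA, 3 s, 6 Hz). Mice without psychomotor seizure behaviour were counted as protected. Results are reported as number protected over number tested.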

[2] = test system: Mus musculus; assay: Anticonvulsant activity in CF1 mouse assessed as protection against 32 mA-current- for 3 secs induced seizure at 100 mg/kg, ip after 0.25 hr by 6Hz psychomotor seizure test; assay type: functional; how it was run: as §1
[3] = Lipophilicity, log P of the compound in octanol-phosphate buffer; assay type: physicochemical
How it was run: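 Experimental log P was measured by octanol-phosphate buffer partition. The mixture stood 24 h at room temperature and was then equilibrated 6 h in a separating funnel. Phases were separated and membrane-filtered, and drug in the aqueous phase was quantified by UV spectroscopy.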

[4] = test system: Mus musculus; assay: Anticonvulsant activity in CF1 mouse assessed as protection against 32 mA-current- for 3 secs induced seizure at 100 mg/kg, ip after 4 hrs by 6Hz psychomotor seizure test; assay type: functional, organism-based; design: dose 100 mg/kg; how it was run: as §1
[5] = test system: Mus musculus; assay: Neurotoxicity in CF1 mouse assessed as minimal motor impairment at 100 mg/kg, ip after 1 min by rotarod test; assay type: toxicity, organism-based; design: dose 100 mg/kg, route intraperitoneal; details: in vivo
How it was run: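 Neurotoxicity was scored as minimal motor impairment on the rotarod. Male CF-1 mice (18-25 g) received 100 mg/kg i.p. as a 0.5% methylcellulose suspension. Results are given as number toxic over number tested.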

[6] = test system: Mus musculus; assay: Anticonvulsant activity in CF1 mouse assessed as protection against 32 mA-current- for 3 secs induced seizure at 100 mg/kg, ip after 0.5 hr by 6Hz psychomotor seizure test; assay type: functional; how it was run: as §1
[7] = test system: Mus musculus; assay: Anticonvulsant activity in CF1 mouse assessed as protection against 32 mA-current- for 3 secs induced seizure at 100 mg/kg, ip after 1 hr by 6Hz psychomotor seizure test; assay type: functional; how it was run: as §1
[8] = Neuroprotective activity against N-methyl-D-aspartate induced toxicity in hippocampus slices after 4 hrs propidium iodide staining; assay type: functional, tissue-based
How it was run: (§2)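 Organotypic hippocampal slice cultures were exposed to NMDA or kainic acid alone, or with the investigational compound, in the presence of propidium iodide. Cell death was read as propidium iodide fluorescence intensity and compared with slices given excitotoxin alone.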

[9] = test system: Mus musculus; assay: Anticonvulsant activity against 32 mA-current- for 3 secs induced seizure in ip dosed CF1 mouse after 0.5 hr by 6Hz psychomotor seizure test; assay type: functional
How it was run: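 Quantitative 6 Hz test in male CF-1 mice. The compound was suspended in 0.5% methylcellulose and given i.p. at 50, 100, 200 and 350 mg/kg, eight mice per dose. Mice were stimulated through corneal electrodes (32 mA, 3 s) at a 0.5 h time of peak effect. ED50 was derived from the number of mice protected per dose.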

[10] = Neuroprotective activity against kainic acid induced toxicity in hippocampus slices after 4 hrs propidium iodide staining; assay type: functional, tissue-based; how it was run: as §2
[11] = Toxicity in ip dosed CF1 mouse after 0.5 hr; assay type: organism-based; details: in vivo
How it was run: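 Quantitative toxicity test in male CF-1 mice dosed i.p. (0.5% methylcellulose suspension) at 50, 100, 200 and 350 mg/kg, eight mice per dose. Motor impairment was scored at 0.5 h and TD50 derived from the number of toxic mice over the number tested.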

[12] = test system: Mus musculus; assay: Anticonvulsant activity in CF1 mouse at 30 to 300 mg/kg, sc after 30 mins by subcutaneous metrazole seizure threshold test; assay type: functional, organism-based
[13] = test system: Mus musculus; assay: Anticonvulsant activity in CF1 mouse at 30 to 300 mg/kg, ip by maximal electroshock test; assay type: functional, organism-based
How it was run: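 Male CF-1 mice (18-25 g) were dosed i.p. at 30, 100 and 300 mg/kg (0.5% methylcellulose suspension). Maximal electroshock protection and neurotoxicity were assessed 30 min and 4 h after administration.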

Row | Compound | logP [3] | Activity [1] | Activity [4] | Activity [5] | Activity ([6]; route intraperitoneal) | also measured
1 | Cc1nc2ccccc2c(=O)n1/N=C/c1ccc(Oc2ccc(F)cc2)cc1 | 4.21 | – | inactive | Non-toxic | – | Activity [2]: inactive; Activity ([7]; route intraperitoneal): 50%
2 | Cc1cc(Oc2ccc(/C=N/n3c(-c4ccccc4)nc4ccccc4c3=O)cc2)ccc1Cl | 6.52 | – | inactive | Non-toxic | 100% | Activity ([1]; route intraperitoneal): 25%; Activity ([2]; route intraperitoneal): 75%; Activity [8]: inactive; ED50 [9]: > 350 mg/kg; Activity [6]: Active; Activity ([7]; route intraperitoneal): 25%; Activity [10]: inactive; TD50 at 0.5 h [11]: > 350 mg/kg
3 | O=c1c2ccccc2nc(-c2ccccc2)n1/N=C/c1ccc(Oc2ccc(Br)cc2)cc1 | 6.39 | – | – | – | – | –
4 | Cc1nc2ccccc2c(=O)n1/N=C/c1ccc(Oc2ccc(Br)cc2)cc1 | 4.64 | – | inactive | Non-toxic | 50% | Activity [2]: inactive
5 | Cc1nc2ccccc2c(=O)n1/N=C/c1ccc(Oc2ccc(Cl)cc2)cc1 | 4.6 | – | – | – | – | –
6 | Cc1cc(Oc2ccc(/C=N/n3c(C)nc4ccccc4c3=O)cc2)ccc1Cl | 4.41 | inactive | inactive | Non-toxic | 50% | Activity ([2]; route intraperitoneal): 50%; Activity ([7]; route intraperitoneal): 25%
7 | Cc1nc2ccccc2c(=O)n1/N=C1/C(=O)Nc2ccccc21 | 2.23 | inactive | inactive | Non-toxic | – | Activity [2]: inactive; Activity [7]: inactive
8 | Cc1nc2ccccc2c(=O)n1/N=C/c1ccc(Oc2ccc([N+](=O)[O-])cc2)cc1 | 4.01 | – | inactive | Non-toxic | – | –
9 | Cc1ccc(Oc2ccc(/C=N/n3c(-c4ccccc4)nc4ccccc4c3=O)cc2)cc1 | 6.29 | – | – | – | – | Activity [12]: inactive; Activity [13]: inactive
10 | O=c1c2ccccc2nc(-c2ccccc2)n1/N=C/c1ccc(Oc2ccc(F)cc2)cc1 | 6.21 | inactive | inactive | Non-toxic | – | Activity ([7]; route intraperitoneal): 25%
11 | Cc1ccc(Oc2ccc(/C=N/n3c(C)nc4ccccc4c3=O)cc2)cc1 | 4.32 | – | inactive | Non-toxic | 75% | Activity ([1]; route intraperitoneal): 25%; Activity ([2]; route intraperitoneal): 50%
12 | O=c1c2ccccc2nc(-c2ccccc2)n1/N=C/c1ccc(Oc2ccc(Cl)cc2)cc1 | 6.38 | – | – | – | – | Activity [12]: inactive; Activity [13]: inactive
13 | O=c1c2ccccc2nc(-c2ccccc2)n1/N=C/c1ccc(Oc2ccc3c(c2)OCO3)cc1 | 6.01 | inactive | inactive | Non-toxic | – | Activity [6]: inactive; Activity [7]: inactive
14 | CCCc1nc2ccccc2c(=O)n1/N=C1/C(=O)Nc2ccccc21 | 3.23 | – | inactive | Non-toxic | 50% | Activity ([1]; route intraperitoneal): 25%; Activity ([2]; route intraperitoneal): 75%; Activity ([7]; route intraperitoneal): 50%
15 | Cc1nc2ccccc2c(=O)n1/N=C/c1ccc(Oc2ccc3c(c2)OCO3)cc1 | 4.01 | inactive | inactive | Non-toxic | – | Activity [2]: inactive; Activity [7]: inactive
16 | O=c1c2ccccc2nc(-c2ccccc2)n1/N=C/c1ccc(Oc2ccc([N+](=O)[O-])cc2)cc1 | 6.12 | – | – | – | – | Activity [12]: inactive; Activity [13]: inactive
17 | Cc1nc2ccccc2c(=O)n1/N=C/c1ccc(Oc2ccccc2)cc1 | 4.01 | inactive | inactive | Non-toxic | – | Activity [2]: inactive; Activity [7]: inactive
18 | O=c1c2ccccc2nc(-c2ccccc2)n1/N=C/c1ccc(Oc2ccccc2)cc1 | 6.13 | – | – | – | – | Activity [12]: inactive; Activity [13]: inactive
19 | O=C1Nc2ccccc2/C1=N\n1c(-c2ccccc2)nc2ccccc2c1=O | 4.03 | – | – | – | – | Activity [12]: inactive; Activity [13]: inactive

Now from value to molecule, other results behind:

Row | logP [3] | Compound | Activity [1] | Activity [4] | Activity [5] | Activity ([6]; route intraperitoneal) | also measured
20 | 5.2 | CCCc1nc2ccccc2c(=O)n1/N=C/c1ccc(Oc2ccccc2)cc1 | inactive | inactive | Non-toxic | – | Activity [2]: inactive
21 | 6.12 | CCCc1nc2ccccc2c(=O)n1/N=C/c1ccc(Oc2ccc3ccccc3c2)cc1 | inactive | inactive | Non-toxic | 50% | Activity ([2]; route intraperitoneal): 50%; Activity ([7]; route intraperitoneal): 25%
22 | 5.18 | CCCc1nc2ccccc2c(=O)n1/N=C/c1ccc(Oc2ccc([N+](=O)[O-])cc2)cc1 | inactive | inactive | Non-toxic | – | Activity [6]: inactive
23 | 5.22 | Cc1nc2ccccc2c(=O)n1/N=C/c1ccc(Oc2ccc3ccccc3c2)cc1 | inactive | inactive | Non-toxic | 50% | Activity [2]: inactive; Activity [7]: inactive
24 | 6.53 | O=c1c2ccccc2nc(-c2ccccc2)n1/N=C/c1ccc(Oc2ccc3ccccc3c2)cc1 | – | – | – | – | Activity [12]: inactive; Activity [13]: inactive
25 | 4.82 | CCCc1nc2ccccc2c(=O)n1/N=C/c1ccc(Oc2ccc3c(c2)OCO3)cc1 | – | – | – | – | –
26 | 5.22 | CCCc1nc2ccccc2c(=O)n1/N=C/c1ccc(Oc2ccc(F)cc2)cc1 | inactive | inactive | Non-toxic | – | Activity [6]: inactive; Activity [7]: inactive
27 | 5.88 | CCCc1nc2ccccc2c(=O)n1/N=C/c1ccc(Oc2ccc(Br)cc2)cc1 | inactive | inactive | Non-toxic | 25% | Activity ([2]; route intraperitoneal): 50%; Activity ([7]; route intraperitoneal): 50%
28 | 5.45 | CCCc1nc2ccccc2c(=O)n1/N=C/c1ccc(Oc2ccc(C)cc2)cc1 | inactive | inactive | Non-toxic | 50% | Activity [2]: inactive; Activity [7]: inactive
29 | 6.02 | CCCc1nc2ccccc2c(=O)n1/N=C/c1ccc(Oc2ccc(Cl)c(C)c2)cc1 | – | inactive | Non-toxic | – | Activity ([2]; route intraperitoneal): 50%
30 | 5.78 | CCCc1nc2ccccc2c(=O)n1/N=C/c1ccc(Oc2ccc(Cl)cc2)cc1 | inactive | inactive | Non-toxic | – | Activity ([2]; route intraperitoneal): 50%; Activity [6]: inactive; Activity [7]: inactive
